Assay results from ChEMBL document CHEMBL1121579, “Synthesis and adrenergic blocking effects of 2-(alkylamino)-3,4-dihydroquinazolines” (1980).

Experiments:
Rattus norvegicus [1] = assay: Antagonist effect to pressor response of 0.3 ug/kg of norepinephrine intravenously in rats at the dose 32 uM/kg.; type: functional
Procedure, shortened: (§1)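 Male Sprague-Dawley rats, 300–350 g, anesthetized with pentobarbital sodium 40 mg/kg ip, trachea cannulated for ventilation. Drugs dissolved in 0.9% saline and injected into a cannulated external jugular vein. Poorly soluble material was given in polyethylene glycol/ethanol/water 20:10:70. n = 3 per determination.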

Rattus norvegicus [2] = assay: Decrease in mean arterial blood pressure in response to intravenous administration at 16 uM/kg of the compound.; type: functional, Artery; procedure, shortened: as §1
Rattus norvegicus [3] = assay: Decrease in mean arterial blood pressure in response to intravenous administration at 2 uM/kg of the compound; type: functional, Artery; procedure, shortened: as §1
Rattus norvegicus [4] = assay: Decrease in mean arterial blood pressure in response to intravenous administration at 32 uM/kg of the compound.; type: functional, Artery; procedure, shortened: as §1
Rattus norvegicus [5] = assay: Decrease in mean arterial blood pressure in response to intravenous administration at 4 uM/kg of the compound; type: functional, Artery; procedure, shortened: as §1
Rattus norvegicus [6] = assay: Decrease in mean arterial blood pressure in response to intravenous administration at 64 uM/kg of the compound.; type: functional, Artery; procedure, shortened: as §1
Rattus norvegicus [7] = assay: Decrease in mean arterial blood pressure in response to intravenous administration at 8 uM/kg of the compound; type: functional, Artery; procedure, shortened: as §1
Rattus norvegicus [8] = assay: Antagonist effect to pressor response of 0.3 ug/kg of norepinephrine intravenously in rats at the dose 32 uM/kg; type: functional; procedure, shortened: as §1
Rattus norvegicus [9] = assay: Decrease in mean arterial blood pressure in response to intravenous administration at 64 uM/kg of the compound; type: functional, Artery; procedure, shortened: as §1
Rattus norvegicus [10] = assay: decrease in mean arterial blood pressure in response to intravenous administration at 16 uM/kg of the compound; type: functional; procedure, shortened: as §1
Rattus norvegicus [11] = assay: Decrease in mean arterial blood pressure in response to intravenous administration at 32 uM/kg of the compound; type: functional, Artery; procedure, shortened: as §1
Rattus norvegicus [12] = assay: Decrease in mean arterial blood pressure in response to intravenous administration at 16 uM/kg of the compound; type: functional, Artery; procedure, shortened: as §1

SMILES | Block (Rattus norvegicus [1]) [%] | Decrease in blood pressure (Rattus norvegicus [2]) [%] | Decrease in blood pressure (Rattus norvegicus [3]) [%] | Decrease in blood pressure (Rattus norvegicus [4]) [%] | Decrease in blood pressure (Rattus norvegicus [5]) [%] | Decrease in blood pressure (Rattus norvegicus [6]) [%] | Decrease in blood pressure (Rattus norvegicus [7]) [%] | Block (Rattus norvegicus [8]) [%] | Decrease in blood pressure (Rattus norvegicus [9]) [%] | Decrease in blood pressure (Rattus norvegicus [10]) [%] | Decrease in blood pressure (Rattus norvegicus [11]) [%] | Decrease in blood pressure (Rattus norvegicus [12]) [%]
CNC1=Nc2ccccc2CN1 | 37.8 | 19.7 | 4.67 | 25 | 7.7 | 33.3 | 12.7 | – | – | – | – | –
NC1=Nc2ccccc2CN1 | – | – | 6.76 | – | 12 | – | 13.3 | 49.3 | 23.3 | 15 | 17.7 | –
CN(C)C1=Nc2ccccc2CN1 | – | – | 0 | – | 0 | 24.7 | 5.67 | 10 | – | – | 12.3 | 7.3
CCCN(CCC)C1=NCc2ccccc2N1 | – | 30.9 | 3.2 | 40 | 7.6 | – | 11.5 | – | – | – | – | –
Cc1ccc(N(CC2=NCCN2)c2cccc(O)c2)cc1 [PHENTOLAMINE] | – | – | – | – | – | – | – | 66.2 | – | – | – | –
